Assay results as given in PubChem BioAssay AID743061 (The Scripps Research Institute Molecular Screening Center, 2013).

Each molecule was assayed against Methionine--tRNA ligase, mitochondrial (Homo sapiens) (UniProt Q96GW9) (assay: inhibitors of human mitochondrial MetRS, late-stage follow-up, selectivity assay for T. brucei MetRS inhibitor project, biochemical, radioactivity, round 1 (AID 743061;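 further: 0% = DMSO with full reaction and 100% = DMSO wells lacking tRNA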)). Settings: recombinant human mtMetRS, [3H]Met tRNA charging, at 10 µM, stronger effect = higher value.
Method in brief: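 System: human mitochondrial MetRS enzyme / Buffer or medium: pH 8.0 reaction buffer containing 2.5 mM ATP / Probe or stimulus: 240 nM [3H]methionine with bulk E. coli tRNA acceptor / Doses: 10 and 1 µM / Times: 15 min compound–enzyme preincubation, then 1 h reaction at room temperature / Detection: scintillation counts of TCA-precipitated charged tRNA on filters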

| Compound | inhibition [%] |
| --- | --- |
| Brc1cnc2nc(SCc3nc4ccccc4[nH]3)[nH]c2c1 | -14.2 |
| O=C(CN1CCSC1=NCc1ccccc1)c1ccc(Cl)c(Cl)c1 | -25.5 |
| O=C(CC=NOCc1ccc([N+](=O)[O-])cc1)Nc1ccc(Cl)cc1 | 1.47 |
| O=C(CCC(=O)Nc1cccc([N+](=O)[O-])c1)NN=Cc1cccs1 | -14.1 |
| O=C1CC(N(CCc2ccccc2)C(=S)Nc2ccccc2)C(=O)N1c1ccc(Br)cc1 (stereo unspecified) | 25.6 |
| O=C(NCc1nc2ccccc2[nH]1)C1=C[C@@H](c2ccccc2)C[C@@H](OCc2ccc(CO)cc2)O1 | 15.8 |
| CCN(CCc1nc2ccc(C)cc2[nH]1)C(=O)c1ccc2ncccc2c1 | 1.1 |
| C[C@H](O)[C@@H]1C(=O)N2CCc3c([nH]c4ccccc34)[C@@H]2C[C@@H]1N(C)Cc1ccc2c(c1)OCO2 | 24.8 |
| CCc1ccc2c(c1)c1nnc(SCC(=O)Nc3ccc4c(c3)OCO4)nc1n2C | 5.87 |
| O=C(NCc1nc2ccccc2[nH]1)C1=C[C@@H](c2ccc3c(c2)OCO3)C[C@@H](OCCCCO)O1 | -0.58 |
| Clc1ccc(OCCSCc2nc3ccccc3[nH]2)cc1 | -5.52 |
| O=C(NCc1nc2ccccc2[nH]1)C1=C[C@@H](c2ccc(Br)cc2)C[C@@H](OCc2ccc(CO)cc2)O1 | 16.7 |
| O=C(Cn1cc(C(=O)C2CC2)c2ccccc21)Nc1cccc(C(F)(F)F)c1 | 11.9 |
| COc1ccccc1NC(=O)CSc1nnc2c(n1)[nH]c1ccc(C)cc12 | 7.39 |
| Cc1ccc(C(=O)NCCc2nc3ccccc3[nH]2)cc1[N+](=O)[O-] | 7.36 |
| COCCc1nc2ccc(C(=O)NCCc3nc4ccc(OC)cc4[nH]3)cc2o1 | 0.45 |
